The source of these data is ChEMBL document CHEMBL5236607, “Membrane-Active Cyclic Amphiphilic Peptides: Broad-Spectrum Antibacterial Activity Alone and in Combination with Antibiotics” (J Med Chem, 2022).

Activity calls are given as the source filed them. Peptide text beside a SMILES is read from it.

Usually MIC stands for the smallest concentration in the dilution series that meets the test's criterion for growth inhibition.

The subject of test [1] is Escherichia coli. The experiment in a line: Induction of resistance development in Escherichia coli ATCC 25922 assessed as increase in MIC by microtiter plate reader assay. It is filed as functional, organism-based.
Test [2] relates to Klebsiella pneumoniae. The experiment in a line: Antibacterial activity against Klebsiella pneumoniae ATCC 700603 after 24 hrs by microbroth dilution method. It is filed as functional. On the technique in general: Broth dilution looks for growth in wells or tubes with falling amounts of substance.
The test system of test [3] is Escherichia coli. In words: Synergistic antibacterial activity against Escherichia coli ATCC 25922 assessed as fractional inhibitory concentration incubated for 24 hrs in presence of tobramycin by checkerboard assay. It is filed as functional. In outline: (§1)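 Checkerboard assay in MH broth. Inoculum from an LB overnight culture set to 0.5 McFarland and diluted 1/150. […] Each agent was also titrated alone. Incubation 24 h at 37 °C. FIC = combination MIC/individual MIC; FICI = sum of the FICs. Triplicate.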

The subject of test [4] is Pseudomonas aeruginosa. The experiment in a line: Synergistic antibacterial activity against Pseudomonas aeruginosa ATCC […] fractional inhibitory concentration index incubated for 24 hrs in presence of polymyxin B by checkerboard assay. Format: functional.
Test [5] deals with Pseudomonas aeruginosa. The experiment in a line: Synergistic antibacterial activity against Pseudomonas aeruginosa ATCC […] incubated for 24 hrs in presence of polymyxin B by checkerboard assay. It is filed as functional. In a few lines: (§2)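 Checkerboard assay. Inoculum from an LB overnight culture at 0.5 McFarland, diluted 1/150 in MH media. […] Incubated 37 °C for 24 h. FICI = MIC combination/MIC alone summed over both agents. Triplicate.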

The subject of test [6] is Staphylococcus aureus. The experiment in a line: Synergistic antibacterial activity against methicillin resistant Staphylococcus aureus ATCC BAA-1556 assessed as fractional inhibitory concentration incubated for 24 hrs in presence of tobramycin by checkerboard assay. It is filed as functional. In a few lines:
as §2

Test [7] deals with Staphylococcus aureus. The experiment in a line: Synergistic antibacterial activity against methicillin resistant Staphylococcus aureus ATCC BAA-1556 fractional inhibitory concentration incubated for 24 hrs in presence of polymyxin B by checkerboard assay. It is filed as functional. In outline: as §2
Test [8] deals with Staphylococcus aureus. The experiment in a line: Synergistic antibacterial activity against methicillin resistant Staphylococcus aureus ATCC BAA-1556 fractional inhibitory concentration incubated for 24 hrs in presence of Ciprofloxacin by checkerboard assay. It is filed as functional. In a few lines: as §2
The subject of test [9] is Escherichia coli. In words: Synergistic antibacterial activity against Escherichia coli ATCC 25922 incubated for 24 hrs in presence of meropenem by checkerboard assay. It is filed as functional. In outline: as §1
Test [10] has as its system Escherichia coli. In words: Synergistic antibacterial activity against Escherichia coli ATCC 25922 fractional inhibitory concentration index incubated for 24 hrs in presence of Ciprofloxacin by checkerboard assay. Format: functional. In a few lines:
as §1

In test [11] the test system is Escherichia coli. The experiment in a line: Synergistic antibacterial activity against Escherichia coli ATCC 25922 fractional inhibitory concentration incubated for 24 hrs in presence of Ciprofloxacin by checkerboard assay. Format: functional. In a few lines:
as §1

Regarding `N=C(N)NCCC[C@@H]1NC(=O)[C@H](CCCNC(=N)N)NC(=O)[C@H](CCCNC(=N)N)NC(=O)[C@H](Cc2c[nH]c3ccccc23)NC(=O)[C@H](Cc2c[nH]c3ccccc23)NC(=O)[C@H](Cc2c[nH]c3ccccc23)NC(=O)[C@H](Cc2c[nH]c3ccccc23)NC(=O)[C@H](CCCNC(=N)N)NC(=O)[C@H](CCCNC(=N)N)NC1=O`, the outcome in test [1] was inactive. Moreover, the MIC in [2] is more than 64 µg/mL; in test [5], 0.125 µg/mL. The FIC in test [3] and in test [6] was 0.25 throughout. In addition, the “fractional inhibitory concentration index (FICI)” value in test [4] was 0.375.

On to `N=C(N)NCCC[C@@H]1NC(=O)[C@H](CCCNC(=N)N)NC(=O)[C@H](CCCNC(=N)N)NC(=O)[C@H](CCCNC(=N)N)NC(=O)[C@H](Cc2c[nH]c3ccccc23)NC(=O)[C@H](Cc2c[nH]c3ccccc23)NC(=O)[C@H](Cc2c[nH]c3ccccc23)NC(=O)[C@H](Cc2c[nH]c3ccccc23)NC(=O)[C@H](CCCNC(=N)N)NC(=O)[C@H](CCCNC(=N)N)NC1=O` (cyclo(RRRRRRWWWW)), for which the FIC in [7] is listed as 0.063; in [8] it was 0.25; in [11] it was 0.125. Besides, the minimum inhibitory concentration (MIC) in test [9] turned out to be 0.125 µg/mL. In test [10], the “fractional inhibitory concentration index (FICI)” value turned out to be 0.375.
